This is an account of results in ChEMBL document CHEMBL3734722, “Structural Elucidation of a Small Molecule Inhibitor of Protein Disulfide Isomerase” (ACS Med Chem Lett, 2015).

The structures appear in SMILES notation. Active and inactive are the calls of the source. The calls are words filed in the database; no cut-off is given here.

Series [1] relates to PC-12. The experiment in a line: Neuroprotective activity against rat PC12 cells expressing mutant HTT-Q103 assessed as cell viability by alamar blue assay. Format: functional, cell-based. A digest of the protocol:
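PC12 cells stably carrying inducible mutant HTT plasmid (mHTT-Q103); expression induced, causing death within 48 h. Serial-dilution dose–response; after 48 h Alamar blue added and fluorescence read. Data as mean percent of DMSO-treated uninduced cells ± SD; EC50 from curve.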

Series [2] addresses Protein disulfide-isomerase (Homo sapiens) (UniProt P07237). As to the kind of experiment: Binding affinity to PDI catalytic domain a (unknown origin) after 1 hrs by intrinsic tryptophan fluorescence assay. A digest of the protocol:
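PDIa intrinsic Trp fluorescence recorded with varying securinine concentrations; emission spectra taken and intensity at 330 nm normalized; Kd derived from concentration-dependent quenching.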

For series [3] the target is unchanged. The experiment in a line: Irreversible binding affinity to PDI catalytic domain a (unknown origin) at 4.5 mM measured after 100 fold dilution for 2 hrs by intrinsic tryptophan fluorescence assay. In outline: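 Jump-dilution reversibility test: PDIa (1 mM) incubated with ligand at 4.5 mM, complex diluted 100-fold (to 45 μM ligand, 10 μM PDIa) and dialysed, then Trp emission spectra recorded. Phenylarsine oxide, a covalent vicinal-thiol modifier, processed identically as control.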

Series [4] in a line: Intrinsic clearance in mouse liver microsome at 0.5 microM incubated upto 45 mins by LC-MS/MS analysis. Format: ADME. As to conditions: microsomes, 0.75 h. A digest of the protocol:
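Mouse liver microsome incubation; intrinsic clearance expressed as mL/min/g, with 7-ethoxycoumarin as reference compound.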

The nature of series [5]: Plasma protein binding in mouse at 2000 ng/ml for 4 hrs by LC-MS/MS analysis. Format: ADME, cell-free. The conditions noted are these: read-out: PPB (converted).
For series [6], the system named is PC-12. The experiment in a line: Neuroprotective activity against rat PC12 cells expressing mutant HTT-Q103 assessed as increase in cell viability compound preincubated for 0,1,2,or 3 days in PC12 growth medium followed by cells addition measured after 48 hrs by alamar blue assay. It is filed as functional, cell-based. In outline:
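Compound held at 37 °C for 0, 1, 2 or 3 days in PC12 growth medium, then aliquots added to induced PC12 mHTT-Q103 cells. After 48 h treatment, Alamar blue added and viability quantified by fluorescence plate reader.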
In general terms: The colour change of resazurin is a common sign of viable cells or microbes.

A short description of series [7]: Half life in mouse plasma at 1 uM for 120 mins by LC-MS/MS analysis. Format: ADME, cell-free.

Chain of Protein disulfide-isomerase (Homo sapiens) (P07237 18-508 limits assumed): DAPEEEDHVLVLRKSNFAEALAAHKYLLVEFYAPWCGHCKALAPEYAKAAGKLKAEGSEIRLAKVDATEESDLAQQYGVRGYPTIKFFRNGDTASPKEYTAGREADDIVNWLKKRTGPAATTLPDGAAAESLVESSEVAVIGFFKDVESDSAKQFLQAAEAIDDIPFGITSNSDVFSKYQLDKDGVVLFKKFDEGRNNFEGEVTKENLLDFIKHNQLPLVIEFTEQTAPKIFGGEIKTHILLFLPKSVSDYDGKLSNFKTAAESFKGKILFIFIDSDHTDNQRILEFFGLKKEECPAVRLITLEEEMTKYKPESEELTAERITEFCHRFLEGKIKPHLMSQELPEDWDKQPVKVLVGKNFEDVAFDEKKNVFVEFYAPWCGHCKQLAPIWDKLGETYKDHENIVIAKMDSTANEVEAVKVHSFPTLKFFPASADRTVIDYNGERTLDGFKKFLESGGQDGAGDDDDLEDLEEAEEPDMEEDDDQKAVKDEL

Turning to `CC(C)C1OCCN1CC1COC2(CCCCC2)O1` (stereo not given), the result in series [1] was inactive.

Broadly, the EC50 is the concentration giving half of the maximal effect. One may read the half-life as the time in which the quantity being followed falls by half. A higher half-life goes with slow decline. Consider `O=C1C=C2C=C[C@H]3C[C@@]2(O1)[C@H]1CCCCN31`, for which the Activity result in series [2] was “Dose-dependent effect”. Besides, the result in series [3] and in series [6] was Active. In series [4], this molecule displayed a CLint of 8.3 mL/min/g. Besides, the fraction unbound at 4 h, 2000 ng/ml in series [5] is 0.51. The EC50 in series [1] was 3.3 µM. This molecule had a half-life at 1 µM in series [7] of 1.6 h.

For the molecule `CC(=O)CC(c1ccccc1)c1c(O)c2ccccc2oc1=O` (stereo not given) [WARFARIN], in series [5], the fraction unbound at 4 h, 2000 ng/ml was 0.06.

Consider `CCOc1ccc2ccc(=O)oc2c1` [ETHOXYCOUMARIN], for which, in series [4], the CLint worked out at 24.58 mL/min/g.
